From ChEMBL document CHEMBL4270630

Columns and labels:
Influenza A virus [1] = assay: Antiviral activity against Influenza A virus A/PR/8/34(H1N1) GFP-fused pseudotyped lentiviral particle expressing H1-HA/N1-NA infected in MDCK cells assessed as inhibition of pseudoparticle entry after 3 days by flow cytometry; format: functional, organism-based; details: A/Puerto Rico/8/1934(H1N1)
Outline: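 MDCK cells were seeded at 7500/well and one day later were exposed to compounds plus GFP lentiviral pseudoparticles bearing A/PR/8/34 H1-HA and N1-NA, with HA0 activated by trypsin. After 3 days the cells were trypsinized, fixed in paraformaldehyde and analysed for GFP by flow cytometry. Entry inhibition was taken as the reduction in GFP signal. Data are the mean ± SEM of four independent experiments.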

Influenza A virus [2] = assay: Antiviral activity against Influenza A virus A/PR/8/34(H1N1) infected in MDCK cells after 3 days by MTS assay; format: functional, organism-based, A/Puerto Rico/8/1934(H1N1); details: Influenza A virus, A/Puerto Rico/8/1934(H1N1), MDCK, 72 h
Outline: (§1)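 Semi-confluent MDCK cells were infected at an MOI of 0.0004 PFU/cell in Ultra-MDCK infection medium with 2 μg/mL TPCK-trypsin, together with compounds. After 3 days at 35 °C, CPE was scored by microscopy and confirmed by MTS formazan viability. EC50 is the concentration giving 50% inhibition of virus-induced CPE. Values are means of two to five independent tests.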

Influenza A virus [3] = assay: Antiviral activity against Influenza A virus A/PR/8/34(H1N1) infected in MDCK cells assessed as reduction in virus-induced cytopathic effect after 3 days by microscopic method; format: functional, organism-based, A/Puerto Rico/8/1934(H1N1); details: Influenza A virus, A/Puerto Rico/8/1934(H1N1), MDCK, 72 h; outline: as §1
Influenza A virus [4] = assay: Antiviral activity against Influenza A virus A/Virginia/ATCC3/2009(H1N1pdm) infected in MDCK cells assessed as reduction in virus-induced cytopathic effect after 3 days by microscopic method; format: functional, organism-based, Influenza A virus (A/Virginia/03/2009(H1N1)); details: 72 h; outline: as §1
[5] = Cytotoxicity against MDCK cells assessed as alteration in cell morphology after 3 days by microscopic method; format: cell-based, Canis lupus familiaris; details: dog
Outline: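 Mock-infected MDCK cells were treated with compounds in parallel with the antiviral assay, 3 days at 35 °C. MCC is the concentration causing minimal change in cell morphology by microscopy. CC50 is the 50% cytotoxic concentration by MTS formazan viability assay.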

Influenza B virus [6] = assay: Antiviral activity against Influenza B virus B/HK/05/72 infected in MDCK cells assessed as reduction in virus-induced cytopathic effect after 3 days by microscopic method; format: functional, organism-based; details: B/Hong Kong/05/1972, MDCK, 72 h; outline: as §1
Influenza A virus [7] = assay: Antiviral activity against Influenza A virus A/Virginia/ATCC3/2009(H1N1pdm) infected in MDCK cells after 3 days by MTS assay; format: functional, organism-based, Influenza A virus (A/Virginia/03/2009(H1N1)); details: 72 h; outline: as §1
H3N2 subtype [8] = assay: Antiviral activity against Influenza A virus A/HK/7/87(H3N2) infected in MDCK cells after 3 days by MTS assay; format: functional, organism-based; details: A/Hong Kong/7/1987(H3N2), 72 h; outline: as §1
Influenza B virus [9] = assay: Antiviral activity against Influenza B virus B/HK/05/72 infected in MDCK cells after 3 days by MTS assay; format: functional, organism-based; details: B/Hong Kong/05/1972, MDCK, 72 h; outline: as §1
H3N2 subtype [10] = assay: Antiviral activity against Influenza A virus A/HK/7/87(H3N2) infected in MDCK cells assessed as reduction in virus-induced cytopathic effect after 3 days by microscopic method; format: functional, organism-based; details: A/Hong Kong/7/1987(H3N2), 72 h; outline: as §1
[11] = Cytotoxicity against MDCK cells assessed as reduction in cell viability after 3 days by MTS assay; format: cell-based, Canis lupus familiaris; details: dog, MDCK cells

Structure (SMILES)	inhibition (Influenza A virus [1])	EC50 (Influenza A virus [2])	EC50 (Influenza A virus [3])	EC50 (Influenza A virus [4])	MCC at 72 h [5]	EC50 (Influenza B virus [6])	EC50 (Influenza A virus [7])	EC50 (H3N2 subtype [8])	EC50 (Influenza B virus [9])	EC50 (H3N2 subtype [10])	CC50 at 72 h [11]
COC(=O)[C@@H]1NC(=O)[C@@H]2NC(=O)[C@H](NC(=O)[C@@H]3NC(=O)[C@H]4NC(=O)[C@H](NC(=O)[C@H](Nc5c(NCc6ccc(-c7ccccc7)cc6)c(=O)c5=O)c5ccc(O)c(c5)Oc5cc4cc(O)c5C)[C@H](O)c4ccc(cc4)Oc4cc3cc(c4O)Oc3ccc(cc3)[C@H]2O)c2ccc(O)c(c2)-c2c(O)cc(O)cc21	Dose-dependent effect										
CC(=O)N[C@H]1[C@H](O[C@@H]2c3ccc(c(Cl)c3)Oc3cc4cc(c3O)Oc3ccc(cc3Cl)C[C@H]3NC(=O)[C@H](n5cc(COc6ccccc6)nn5)c5ccc(O)c(c5)Oc5cc(O)cc(c5)[C@H](NC3=O)C(=O)N[C@H]4C(O)N[C@H]3C(=O)N[C@H]2C(=O)N[C@@H](C(=O)O)c2cc(O)cc(O)c2-c2cc3ccc2O)O[C@H](CO)[C@@H](O)[C@@H]1O (some centres undefined)		> 100 µM	> 100 µM	> 100 µM	≥ 20 µM	> 100 µM	> 100 µM	11 µM	> 100 µM	11 µM	41 µM
CC(C)c1ccccc1NCCN1CCCCC1	Dose-dependent effect										
CCc1ccccc1OCCN1CCCCCC1	Dose-dependent effect										
CC(=O)N[C@H]1[C@H](O[C@@H]2c3ccc(c(Cl)c3)Oc3cc4cc(c3O)Oc3ccc(cc3Cl)C[C@H]3NC(=O)[C@H](n5cc(CCOc6c7cc(C(C)(C)C)cc6Cc6cc(C(C)(C)C)cc(c6O)Cc6cc(C(C)(C)C)cc(c6O)Cc6cc(C(C)(C)C)cc(c6O)C7)nn5)c5ccc(O)c(c5)Oc5cc(O)cc(c5)[C@H](NC3=O)C(=O)N[C@H]4C(O)N[C@H]3C(=O)N[C@H]2C(=O)N[C@@H](C(=O)O)c2cc(O)cc(O)c2-c2cc3ccc2O)O[C@H](CO)[C@@H](O)[C@@H]1O (some centres undefined)		43 µM	> 100 µM	8.9 µM	≥ 20 µM	> 100 µM	6.7 µM	5.2 µM	5.7 µM	> 100 µM	≥ 58 µM
CCN(CC)CCCC(C)Nc1ccnc2cc(Cl)ccc12 (centres undefined)	Dose-dependent effect										
